Source: ChEMBL document CHEMBL4706563, “Triphenylethylene analogues: Design, synthesis and evaluation of antitumor activity and topoisomerase inhibitors” (Eur J Med Chem, 2020)
Active and inactive are the calls of the source. The calls are words filed in the database; no cut-off is given here.

What was measured:
Format in all cases: functional
SF-539 = test: Antiproliferative activity against human SF-539 cells assessed as growth inhibition at 10 uM relative to control; conditions: read-out: GI
Outline: (§1)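 Single-dose screen run by the US National Cancer Institute across its 60-human tumour cell line panel. Each compound was tested at one concentration. Percent growth inhibition was recorded for each cell line.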

DU-145 = test: Antiproliferative activity against human DU-145 cells assessed as growth inhibition at 10 uM relative to control; conditions: read-out: GI; outline: as §1
SK-MEL-28 = test: Antiproliferative activity against human SK-MEL-28 cells assessed as growth inhibition at 10 uM relative to control; conditions: read-out: GI
Outline: (§2)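 NCI 60 human tumour cell line panel screen. Compounds tested at a single dose and growth inhibition (%) determined for each line.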

HOP-92 = test: Antiproliferative activity against human HOP-92 cells assessed as growth inhibition at 10 uM relative to control; conditions: read-out: GI; outline: as §1
SN12C = test: Antiproliferative activity against human SN12C cells assessed as growth inhibition at 10 uM relative to control; conditions: read-out: GI; outline: as §2
A549 = test: Antiproliferative activity against human A549 cells assessed as growth inhibition at 10 uM relative to control; conditions: read-out: GI; outline: as §1
CAKI-1 = test: Antiproliferative activity against human CAKI-1 cells assessed as growth inhibition at 10 uM relative to control; conditions: read-out: GI; outline: as §1
HCC 2998 = test: Antiproliferative activity against human HCC 2998 cells assessed as growth inhibition at 10 uM relative to control; outline: as §1
NCI-H226 = test: Antiproliferative activity against human NCI-H226 cells assessed as growth inhibition at 10 uM relative to control; conditions: read-out: GI; outline: as §1
TK-10 = test: Antiproliferative activity against human TK-10 cells assessed as growth inhibition at 10 uM relative to control; conditions: read-out: GI; outline: as §2
UACC-257 = test: Antiproliferative activity against human UACC-257 cells assessed as growth inhibition at 10 uM relative to control; conditions: read-out: GI; outline: as §2
BT-549 = test: Antiproliferative activity against human BT-549 cells assessed as growth inhibition at 10 uM relative to control; conditions: read-out: GI; outline: as §1
OVCAR-8 = test: Antiproliferative activity against human OVCAR-8 cells assessed as growth inhibition at 10 uM relative to control; conditions: read-out: GI; outline: as §1
OVCAR-3 = test: Antiproliferative activity against human OVCAR-3 cells assessed as growth inhibition at 10 uM relative to control; conditions: read-out: GI; outline: as §1
Hs-578T = test: Antiproliferative activity against human Hs-578T cells assessed as growth inhibition at 10 uM relative to control; conditions: read-out: GI; outline: as §1
OVCAR-4 = test: Antiproliferative activity against human OVCAR-4 cells assessed as growth inhibition at 10 uM relative to control; conditions: read-out: GI; outline: as §1
LOX IMVI = test: Antiproliferative activity against human LOX IMVI cells assessed as growth inhibition at 10 uM relative to control; conditions: read-out: GI; outline: as §1
NCI-H23 = test: Antiproliferative activity against human NCI-H23 cells assessed as growth inhibition at 10 uM relative to control; outline: as §1
K562 = test: Antiproliferative activity against human K562 cells assessed as growth inhibition at 10 uM relative to control; conditions: read-out: GI; outline: as §1
SK-MEL-2 = test: Antiproliferative activity against human SK-MEL-2 cells assessed as growth inhibition at 10 uM relative to control; conditions: read-out: GI; outline: as §1
PC-3 = test: Antiproliferative activity against human PC-3 cells assessed as growth inhibition at 10 uM relative to control; conditions: read-out: GI; outline: as §1
MDA-MB-231 = test: Antiproliferative activity against human MDA-MB-231 cells assessed as growth inhibition at 10 uM relative to control; outline: as §1
UO-31 = test: Antiproliferative activity against human UO-31 cells assessed as growth inhibition at 10 uM relative to control; conditions: read-out: GI; outline: as §2
Malme-3M = test: Antiproliferative activity against human Malme-3M cells assessed as growth inhibition at 10 uM relative to control; conditions: read-out: GI; outline: as §1
EKVX = test: Antiproliferative activity against human EKVX cells assessed as growth inhibition at 10 uM relative to control; conditions: read-out: GI; outline: as §1
NCI-H460 = test: Antiproliferative activity against human NCI-H460 cells assessed as growth inhibition at 10 uM relative to control; conditions: read-out: GI; outline: as §1
COLO 205 = test: Antiproliferative activity against human COLO 205 cells assessed as growth inhibition at 10 uM relative to control; conditions: read-out: GI; outline: as §1
SW-620 = test: Antiproliferative activity against human SW-620 cells assessed as growth inhibition at 10 uM relative to control; conditions: read-out: GI; outline: as §2
SK-OV-3 = test: Antiproliferative activity against human SK-OV-3 cells assessed as growth inhibition at 10 uM relative to control; conditions: read-out: GI; outline: as §2
HOP-62 = test: Antiproliferative activity against human HOP-62 cells assessed as growth inhibition at 10 uM relative to control; conditions: read-out: GI; outline: as §1
786-0 = test: Antiproliferative activity against human 786-0 cells assessed as growth inhibition at 10 uM relative to control; conditions: read-out: GI; outline: as §1
ACHN = test: Antiproliferative activity against human ACHN cells assessed as growth inhibition at 10 uM relative to control; conditions: read-out: GI; outline: as §1
SNB-19 = test: Antiproliferative activity against human SNB-19 cells assessed as growth inhibition at 10 uM relative to control; outline: as §2
KM12 = test: Antiproliferative activity against human KM12 cells assessed as growth inhibition at 10 uM relative to control; conditions: read-out: GI; outline: as §1
MOLT-4 = test: Antiproliferative activity against human MOLT-4 cells assessed as growth inhibition at 10 uM relative to control; conditions: read-out: GI; outline: as §1
NCI-H522 = test: Antiproliferative activity against human NCI-H522 cells assessed as growth inhibition at 10 uM relative to control; conditions: read-out: GI; outline: as §1
U-251 = test: Antiproliferative activity against human U251 cells assessed as growth inhibition at 10 uM relative to control; conditions: read-out: GI; outline: as §2
M14 = test: Antiproliferative activity against human M14 cells assessed as growth inhibition at 10 uM relative to control; conditions: read-out: GI; outline: as §1
MDA-MB-468 = test: Antiproliferative activity against human MDA-MB-468 cells assessed as growth inhibition at 10 uM relative to control; conditions: read-out: GI; outline: as §1
UACC-62 = test: Antiproliferative activity against human UACC-62 cells assessed as growth inhibition at 10 uM relative to control; conditions: read-out: GI; outline: as §2
A498 = test: Antiproliferative activity against human A498 cells assessed as growth inhibition at 10 uM relative to control; conditions: read-out: GI; outline: as §1
SK-MEL-5 = test: Antiproliferative activity against human SK-MEL-5 cells assessed as growth inhibition at 10 uM relative to control; conditions: read-out: GI; outline: as §2
CCRF-CEM = test: Antiproliferative activity against human CCRF-CEM cells assessed as growth inhibition at 10 uM relative to control; conditions: read-out: GI; outline: as §1
SR = test: Antiproliferative activity against human SR cells assessed as growth inhibition at 10 uM relative to control; conditions: read-out: GI; outline: as §2
HL-60(TB) = test: Antiproliferative activity against human HL-60(TB) cells assessed as growth inhibition at 10 uM relative to control; conditions: read-out: GI
SNB-75 = test: Antiproliferative activity against human SNB-75 cells assessed as growth inhibition at 10 uM relative to control; conditions: read-out: GI; outline: as §2
RPMI-8226 = test: Antiproliferative activity against human RPMI-8226 cells assessed as growth inhibition at 10 uM relative to control; conditions: read-out: GI; outline: as §1
HCT-116 = test: Antiproliferative activity against human HCT-116 cells assessed as growth inhibition at 10 uM relative to control; conditions: read-out: GI; outline: as §1
HCT-15 = test: Antiproliferative activity against human HCT-15 cells assessed as growth inhibition at 10 uM relative to control; conditions: read-out: GI; outline: as §1
MCF7 = test: Antiproliferative activity against human MCF7 cells assessed as growth inhibition at 10 uM relative to control; conditions: read-out: GI; outline: as §1
T47D = test: Antiproliferative activity against human T47D cells assessed as growth inhibition at 10 uM relative to control; conditions: read-out: GI; outline: as §2
NCI/ADR-RES = test: Antiproliferative activity against human NCI/ADR-RES cells assessed as growth inhibition at 10 uM relative to control; conditions: read-out: GI; outline: as §1
HT-29 = test: Antiproliferative activity against human HT29 cells assessed as growth inhibition at 10 uM relative to control; conditions: read-out: GI; outline: as §1
NCI-H322M = test: Antiproliferative activity against human NCI-H322M cells assessed as growth inhibition at 10 uM relative to control; conditions: read-out: GI; outline: as §1
MDA-MB-435 = test: Antiproliferative activity against human MDA-MB-435 cells assessed as growth inhibition at 10 uM relative to control; conditions: read-out: GI; outline: as §1
IGROV-1 = test: Antiproliferative activity against human IGROV-1 cells assessed as growth inhibition at 10 uM relative to control; conditions: read-out: GI; outline: as §1
SF-295 = test: Antiproliferative activity against human SF-295 cells assessed as growth inhibition at 10 uM relative to control; outline: as §1

C/C(=C(/c1ccccc1)c1ccc(OCC(O)CN2CCOCC2)cc1)c1ccccc1 (configuration not stated)
inhibition of growth at 10 µM (SF-539): 25.8%
inhibition of growth at 10 µM (DU-145): 1.88%
inhibition of growth at 10 µM (SK-MEL-28): 10%
inhibition of growth at 10 µM (HOP-92): 19.8%
inhibition of growth at 10 µM (SN12C): 11.6%
inhibition of growth at 10 µM (A549): 12.8%
inhibition of growth at 10 µM (CAKI-1): 19.9%
growth inhibition (GI) (HCC 2998): inactive
inhibition of growth at 10 µM (NCI-H226): 3.44%
inhibition of growth at 10 µM (TK-10): 5.68%
inhibition of growth at 10 µM (UACC-257): 6.64%
inhibition of growth at 10 µM (BT-549): 6.69%
inhibition of growth at 10 µM (OVCAR-8): 11.5%
inhibition of growth at 10 µM (OVCAR-3): 9.6%
inhibition of growth at 10 µM (Hs-578T): 9.19%
inhibition of growth at 10 µM (OVCAR-4): 10.7%
inhibition of growth at 10 µM (LOX IMVI): 12.2%
growth inhibition (GI) (NCI-H23): inactive
inhibition of growth at 10 µM (K562): 80.3%
inhibition of growth at 10 µM (SK-MEL-2): 1.12%
inhibition of growth at 10 µM (PC-3): 28.2%
growth inhibition (GI) (MDA-MB-231): inactive
inhibition of growth at 10 µM (UO-31): 26.3%
inhibition of growth at 10 µM (Malme-3M): 24.8%
inhibition of growth at 10 µM (EKVX): 3.36%
inhibition of growth at 10 µM (NCI-H460): 7.41%
inhibition of growth at 10 µM (COLO 205): 30.6%
inhibition of growth at 10 µM (SW-620): 11.4%
inhibition of growth at 10 µM (SK-OV-3): 8.68%
inhibition of growth at 10 µM (HOP-62): 9.9%
inhibition of growth at 10 µM (786-0): 32.9%
inhibition of growth at 10 µM (ACHN): 1.16%
growth inhibition (GI) (SNB-19): inactive
inhibition of growth at 10 µM (KM12): 36.4%
inhibition of growth at 10 µM (MOLT-4): 38.5%
inhibition of growth at 10 µM (NCI-H522): 26.7%
inhibition of growth at 10 µM (U-251): 19.9%
inhibition of growth at 10 µM (M14): -45.1%
inhibition of growth at 10 µM (MDA-MB-468): 14.9%
inhibition of growth at 10 µM (UACC-62): 3%
inhibition of growth at 10 µM (A498): 8.44%
inhibition of growth at 10 µM (SK-MEL-5): 12.9%
inhibition of growth at 10 µM (CCRF-CEM): 19.6%
inhibition of growth at 10 µM (SR): 52.8%
inhibition of growth at 10 µM (HL-60(TB)): 39.3%
inhibition of growth at 10 µM (SNB-75): 8.61%
inhibition of growth at 10 µM (RPMI-8226): 25%
inhibition of growth at 10 µM (HCT-116): 53.6%
inhibition of growth at 10 µM (HCT-15): 46.2%
inhibition of growth at 10 µM (MCF7): 15.8%
inhibition of growth at 10 µM (T47D): 39.7%
inhibition of growth at 10 µM (NCI/ADR-RES): 6.78%
inhibition of growth at 10 µM (HT-29): 86.9%
inhibition of growth at 10 µM (NCI-H322M): 4.48%
inhibition of growth at 10 µM (MDA-MB-435): 9.29%
inhibition of growth at 10 µM (IGROV-1): 3.82%
growth inhibition (GI) (SF-295): inactive
